Data reported in ChEMBL document CHEMBL1137336, “Structure-function correlation of chloroquine and analogues as transgene expression enhancers in nonviral gene delivery” (J Med Chem, 2006).
Values belong to the compound of their own block, whether it stands above or below them. Active and inactive are the calls of the source. No cut-off for these calls is given here.

Tests used:
HepG2 [1] = test: Transfection of CDP/plasmid pGL3-CV in HepG2 cells at 200 uM after 48 hrs by luciferase assay; format: functional, Homo sapiens
Summary of the method: (§1)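 Cells plated at 5 × 10⁴/well 24 h ahead and rinsed with PBS. CDP/pGL3-CV polyplexes (1 µg DNA, charge ratio 5 +/-) applied in Opti-MEM with compound for 4 h at 37 °C, 5% CO₂, then medium replaced. After another 44 h, lysates assayed for luciferase in duplicate, expressed as RLU/mg protein. Viability taken as total lysate protein by modified Lowry (DC) assay, normalized to cells transfected with naked DNA.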

HepG2 [2] = test: Uptake of CDP/plasmid pGL3-CV polyplexes in HepG2 cells after 2 hrs; format: ADME, cell-based; details: human, hepg2, 2 h
HepG2 [3] = test: Uptake of CDP/plasmid pGL3-CV polyplexes in HepG2 cells after 30 mins; format: ADME, cell-based; details: human, hepg2, 0.5 h
HeLa [4] = test: Viability of human HeLa cells at 200 uM; format: functional; summary of the method: as §1
HeLa [5] = test: Transfection of CDP/plasmid pGL3-CV in HeLa cells at 200 uM after 48 hrs by luciferase assay; format: functional, Homo sapiens; summary of the method: as §1
HepG2 [6] = test: Viability of human HepG2 cells at 200 uM; format: functional; summary of the method: as §1
Nucleic Acid [7] = test: Displacement of plasmid pGL3-CV from CDP/plasmid pGL3-CV polyplexes at 2.5 mM; format: nucleic-acid assay
Summary of the method: (§2)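 pGL3-CV (2 µg, 0.6 pmol) complexed with CDP (24 µg, 4 nmol), diluted in PBS and held 30 min at 25 °C. Mixed with compound for a further 30 min at 25 °C, then passed through a 100 nm membrane presoaked with matching compound concentration. Free DNA in filtrate measured by DAPI fluorescence (ex 350/em 465 nm). % released = (If−I0)/(It−I0)×100.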

HepG2 [8] = test: Uptake in human HepG2 cells after 4 hrs in presence of CDP/plasmid pGL3-CV polyplexes; format: ADME, cell-based; details: hepg2, 4 h
Summary of the method: (§3)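 HepG2 cells (2 × 10⁶) incubated at 37 °C in Opti-MEM (pH 7.4) with 100 µM compound, with or without CDP/pDNA (20 nmol/3 pmol). At set times, washed with cold PBS with and then without compound, lysed, and diluted in 0.1 N NaOH. Fluorescence read at ex 360/em 465 nm, converted by standard curve, and cellular concentration calculated assuming a cell volume of 3 × 10⁻⁶ µL.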

Nucleic Acid [9] = test: Displacement of plasmid pGL3-CV from CDP/plasmid pGL3-CV polyplexes at 5 to 20 mM; format: nucleic-acid assay; summary of the method: as §2
Nucleic Acid [10] = test: Transcription of plasmid pGL3-CV upto 2.5 mM relative to control; format: nucleic-acid assay
Nucleic Acid [11] = test: Binding affinity to plasmid pGL3-CV assessed as retardation of movement in gel at 100 uM; format: nucleic-acid assay
Summary of the method: (§4)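 pGL3-CV plasmid mixed with compound across 0.1-10 mM, each solution held ~10 min, then loading buffer and Borax buffer (0.025 M, pH 8.4) added. Run on 0.5% agarose gel containing ethidium bromide in TAE (40 mM Tris-acetate, 1 mM EDTA). Mobility compared with untreated plasmid.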

Nucleic Acid [12] = test: Exclusion of picogreen dye from plasmid pGL3-CV at 0.5 mM; format: nucleic-acid assay
Summary of the method: (§5)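 CDP/pGL3-CV polyplexes diluted 2.5× in water, then mixed 1:1 with compound at twice the final concentration. Incubated 5 min at room temperature, then combined with an equal volume of PicoGreen diluted 200× in 10 mM HEPES. Fluorescence read at ex 488/em 535 nm; exclusion taken as loss of dye fluorescence.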

Nucleic Acid [13] = test: Displacement of plasmid pGL3-CV from CDP/plasmid pGL3-CV polyplexes at 500 uM; format: nucleic-acid assay; summary of the method: as §2
HepG2 [14] = test: Uptake in human HepG2 cells at 100 uM after 4 hrs; format: ADME, cell-based; details: hepg2, 4 h; summary of the method: as §3
Nucleic Acid [15] = test: Exclusion of picogreen dye from plasmid pGL3-CV at 1 mM; format: nucleic-acid assay; summary of the method: as §5
Nucleic Acid [16] = test: Displacement of plasmid pGL3-CV from CDP/plasmid pGL3-CV polyplexes at 20 mM; format: nucleic-acid assay; summary of the method: as §2
Nucleic Acid [17] = test: Binding affinity to plasmid pGL3-CV assessed as retardation of movement in gel at 1 mM; format: nucleic-acid assay; summary of the method: as §4
Nucleic Acid [18] = test: Binding affinity to plasmid pGL3-CV assessed as retardation of movement in gel at 10 mM; format: nucleic-acid assay; summary of the method: as §4
Nucleic Acid [19] = test: Exclusion of picogreen dye from plasmid pGL3-CV at 4 mM; format: nucleic-acid assay; summary of the method: as §5
HepG2 [20] = test: Uptake in human HepG2 cells at 100 uM after 30 mins; format: ADME, cell-based; details: hepg2, 0.5 h; summary of the method: as §3
HepG2 [21] = test: Viability of human HepG2 cells at 150 uM; format: functional; summary of the method: as §1
HepG2 [22] = test: Transfection of CDP/plasmid pGL3-CV in HepG2 cells at 150 uM after 48 hrs by luciferase assay; format: functional, Homo sapiens; summary of the method: as §1
HepG2 [23] = test: Transfection of CDP/plasmid pGL3-CV in HepG2 cells at 100 uM after 48 hrs by luciferase assay; format: functional, Homo sapiens; summary of the method: as §1
HepG2 [24] = test: Viability of human HepG2 cells at 100 uM; format: functional; summary of the method: as §1
HepG2 [25] = test: Transfection of CDP/plasmid pGL3-CV in HepG2 cells at 20 uM after 48 hrs by luciferase assay; format: functional, Homo sapiens; summary of the method: as §1
HepG2 [26] = test: Viability of human HepG2 cells at 20 uM; format: functional; summary of the method: as §1

Compound: CCN(CC)CCCC(C)Nc1ccncc1 (configuration not stated)
- Activity (HepG2 [1]): 6400000 RLU/mg
- Activity (HepG2 [2]): 76.2%
- Activity (HepG2 [3]): 12.8%
- Activity (HeLa [4]): 101%
- Activity (HeLa [5]): 82000 RLU/mg
- Activity (HepG2 [6]): 85%

Compound: CCN(CC)CCCC(C)Nc1ccnc2ccccc12 (configuration not stated)
- Activity (Nucleic Acid [7]): < 3%
- Drug uptake (HepG2 [8]): 2 mM
- Activity (HepG2 [1]): 2700000 RLU/mg
- Activity (HepG2 [2]): 75.5%
- Activity (Nucleic Acid [9]): 10%
- Activity (HepG2 [3]): 18.8%
- Activity (Nucleic Acid [10]): 75%
- Activity (HepG2 [6]): 100%

Compound: CCN(CC)CCCC(C)Nc1ccnc2cc(C(F)(F)F)ccc12 (configuration not stated)
- Activity (Nucleic Acid [18]): Active
- Drug uptake (HepG2 [8]): 13 mM
- Activity (Nucleic Acid [19]): 100%
- Activity (HepG2 [1]): 170000000 RLU/mg
- Activity (Nucleic Acid [12]): 30%
- Activity (Nucleic Acid [13]): 40%
- Activity (HeLa [4]): 83%
- Activity (Nucleic Acid [15]): 30%
- Drug uptake (HepG2 [20]): 11 mM
- Activity (Nucleic Acid [16]): 70%
- Activity (Nucleic Acid [10]): 75%
- Activity (HeLa [5]): 6700000 RLU/mg
- Activity (HepG2 [6]): 61%

Compound: NCCN(CCN)CCNc1ccnc2cc(Cl)ccc12
- Activity (HepG2 [21]): 83%
- Activity (HepG2 [22]): 25000000 RLU/mg
- Activity (Nucleic Acid [10]): 75%

Compound: NCCCN1CCN(CCCNc2ccnc3cc(Cl)ccc23)CC1
- Activity (HepG2 [23]): 20000000 RLU/mg
- Activity (HepG2 [24]): 74%
- Activity (Nucleic Acid [10]): 75%

Compound: CC(C)NCCNCCNc1ccnc2cc(Cl)ccc12
- Activity (HepG2 [1]): 22000000 RLU/mg
- Activity (Nucleic Acid [10]): 75%
- Activity (HepG2 [6]): 74%

Compound: CCN(CC)CCCC(C)Nc1c2ccc(Cl)cc2nc2ccc(OC)cc12 (configuration not stated) [QUINACRINE]
- Activity (HepG2 [25]): 25000000 RLU/mg
- Activity (HepG2 [26]): 57%

Compound: CCN(CC)CCOc1ccnc2cc(Cl)ccc12
- Activity (Nucleic Acid [12]): 17%
- Activity (HeLa [4]): 92%
- Activity (Nucleic Acid [15]): 17%
- Activity (Nucleic Acid [10]): 75%
- Activity (HeLa [5]): 230000 RLU/mg

Second part, led by results:

- Drug uptake (HepG2 [8]): 13 mM
- Activity (HepG2 [2]): 67.7%
- Activity (Nucleic Acid [11]): inactive
- Activity (Nucleic Acid [12]): 23%
- Activity (HepG2 [3]): 11.9%
- Activity (Nucleic Acid [13]): 10%
- Drug uptake (HepG2 [14]): 12 mM
- Activity (Nucleic Acid [15]): 23%
- Activity (Nucleic Acid [16]): 50%
- Activity (Nucleic Acid [17]): inactive
- Activity (Nucleic Acid [10]): 75%
Compound: CCN(CC)CCCC(C)Nc1ccnc2cc(Cl)ccc12 (configuration not stated) [CHLOROQUINE]
- Activity (HepG2 [1]): 16000000 RLU/mg
- Activity (HeLa [4]): 82%
- Activity (HeLa [5]): 4300000 RLU/mg
- Activity (HepG2 [6]): 60%

- Activity (Nucleic Acid [10]): 75%
Compound: CC(Nc1ccnc2cc(Cl)ccc12)C(=O)O (configuration not stated)
- Activity (HepG2 [21]): 84%
- Activity (HepG2 [22]): 4300000 RLU/mg

- Activity (Nucleic Acid [10]): 75%
Compound: CC(C)CCCC(C)Nc1ccnc2cc(Cl)ccc12 (configuration not stated)
- Activity (HepG2 [21]): 89%
- Activity (HepG2 [22]): 4700000 RLU/mg

- Activity (Nucleic Acid [10]): 75%
Compound: CN(C)CCNc1ccnc2cc(Cl)ccc12
- Activity (HepG2 [21]): 64%
- Activity (HepG2 [22]): 25000000 RLU/mg
